The values below come from ChEMBL document CHEMBL1154734, “Small-sized human immunodeficiency virus type-1 protease inhibitors containing allophenylnorstatine to explore the S2' pocket” (J Med Chem, 2009).

≈ marks a conversion by molar mass, not a printed value.

Series [1] concerns the target Protease (Human immunodeficiency virus 1) (UniProt Q9YQ12). Nature of the series: Inhibition of HIV1 recombinant protease at 50 nM after 15 mins by fluorescence assay. In a few lines:
(§1)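 Recombinant HIV-1 protease was assayed in MES–NaOH pH 5.5 with DTT, EDTA and NaCl, with inhibitor at 50 nM final (500 nM DMSO stock). The substrate was H-Lys-Ala-Arg-Val-Tyr-Phe(p-NO2)-Glu-Ala-Nle-NH2, and the reaction ran 15 min at 37 °C. It was stopped with 1 N HCl. The N-terminal fragment was quantified by RP-HPLC with fluorescence at ex 275/em 305 nm.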

Series [2] concerns Human immunodeficiency virus 1. Nature of the series: Antiviral activity against HIV1 3B infected in human MT4 cells assessed as inhibition of virus-induced cytopathic effect after 5 days by MTT assay. It counts as functional, organism-based. The settings on record: Human immunodeficiency virus 1, 3B, MT4, 120 h. In a few lines:
(§2)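 HIV-1 (IIIB or pNL4-3) inoculated into MT-4 cells. Cultures were treated with an equal volume of a 1% DMSO solution of compound at several concentrations plus 10% fetal bovine serum, then incubated 5 days at 37 °C in CO2, in triplicate. After MTT, optical density gave the percent cytopathic effect reduction. EC50 was fitted to a median-effect equation.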
On the technique in general: Cytopathic effects are the visible damage that an infection or toxin causes in cultured cells.

Series [3] deals with Protease (Human immunodeficiency virus 1) (UniProt Q9YQ12). Nature of the series: Inhibition of HIV1 recombinant protease at 1 nM after 3 hrs by fluorescence assay.
Sequence of Protease (Human immunodeficiency virus 1) (Q9YQ12 as listed by the source): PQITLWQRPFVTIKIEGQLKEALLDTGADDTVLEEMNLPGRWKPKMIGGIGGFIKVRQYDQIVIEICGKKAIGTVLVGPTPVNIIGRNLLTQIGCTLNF
Series [4] has as its system Human immunodeficiency virus 1. Description: Antiviral activity against HIV1 pNL4-3 infected in human MT4 cells assessed as inhibition of virus-induced cytopathic effect after 5 days by MTT assay. It counts as functional, organism-based. The settings on record: Human immunodeficiency virus 1, pNL4-3, MT4, 120 h. The method in brief: as §2
The subject of series [5] is Human immunodeficiency virus 1. Description: Antiviral activity against indinavir-resistant HIV1 harboring L10R/M46I/L63P/V82T/I84V mutant protease infected in human MT4 cells assessed as inhibition of virus-induced cytopathic effect after 5 days by MTT assay. It counts as functional, organism-based. To be noted: Human immunodeficiency virus 1, MT4, 120 h. In a few lines: (§3)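 MT-4 cells inoculated with HIV-1 wild-type pNL4-3 or indinavir-resistant IND-R, then given an equal volume of compound in 1% DMSO at several concentrations with 10% fetal bovine serum. Incubated 5 days at 37 °C in CO2, in triplicate. MTT read-out by optical density gave percent cytopathic-effect reduction; EC50 was fitted to a median-effect equation.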

Series [6] concerns Human immunodeficiency virus 1. Nature of the series: Fold resistance, ratio of EC50 for indinavir-resistant HIV1 harboring L10R/M46I/L63P/V82T/I84V mutant protease infected in human MT4 cells to EC50 for HIV1 pNL4-3 infected in human MT4 cells. Type of series: functional. In a few lines: as §3
Series [7] concerns Human immunodeficiency virus 1. Nature of the series: Antiviral activity against HIV1 pNL4-3 infected in human MT4 cells assessed as inhibition of virus-induced cytopathic effect after 5 days by MTT assay in absence of human serum. Type of series: functional, organism-based. The settings on record: Human immunodeficiency virus 1, pNL4-3, MT4, 120 h. The method in brief:
as §2

Series [8] deals with Human immunodeficiency virus 1. Nature of the series: Antiviral activity against HIV1 pNL4-3 infected in human MT4 cells assessed as inhibition of virus-induced cytopathic effect after 5 days by MTT assay in presence of 50% human serum. The settings on record: Human immunodeficiency virus 1, pNL4-3, MT4, 120 h. It counts as functional, organism-based. In a few lines:
(§4)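 MT-4 cells were infected with wild-type HIV-1 (IIIB or pNL4-3) in the presence of 50% human serum. Compound was added at several concentrations from a 1% DMSO solution, and cells were incubated 5 days at 37 °C in triplicate. Cytopathic effect reduction was read by MTT optical density, and EC50 was derived from a median-effect equation fit.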

Series [9] relates to Human immunodeficiency virus 1. Nature of the series: Ratio of EC50 for HIV1 pNL4-3 infected in human MT4 cells in presence of 50% human serum to EC50 for HIV1 pNL4-3 infected in human MT4 cells in absence of human serum. It counts as functional. In a few lines: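 HIV-1 pNL4-3 was inoculated into MT-4 cells, then test compound was added at several concentrations in 1% DMSO with 10% FBS. Cultures were incubated 5 days at 37 °C in CO2, in triplicate, and the cytopathic effect was read by MTT optical density. EC50 was fitted to a median-effect equation with and without 50% human serum. The serum binding effect is their ratio.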

The nature of series [10]: Aqueous solubility in 0.1% TFA after 30 mins by RP-HPLC analysis. The settings on record: 0.1% TFA in water. It counts as physicochemical.
Another series deals with Protease (Human immunodeficiency virus 1, UniProt Q9YQ12). Nature of the series: Inhibition of HIV1 recombinant protease after 15 mins by fluorescence assay.
Sequence of Protease (Q9YQ12 whole entry): as the sequence (Q9YQ12 as listed by the source) above
Series [11] has as its system Human immunodeficiency virus 1. Description: Antiviral activity against HIV1 3B infected in human MT4 cells assessed as inhibition of virus-induced cytopathic effect after 5 days by MTT assay in absence of human serum. Type of series: functional, organism-based. The settings on record: Human immunodeficiency virus 1, 3B, MT4, 120 h. In a few lines:
as §2

The subject of series [12] is Human immunodeficiency virus 1. Nature of the series: Antiviral activity against HIV1 3B infected in human MT4 cells assessed as inhibition of virus-induced cytopathic effect after 5 days by MTT assay in presence of 50% human serum. It counts as functional, organism-based. The settings on record: Human immunodeficiency virus 1, 3B, MT4, 120 h. In a few lines: as §4

For series [13], the system named is Human immunodeficiency virus 1. Description: Ratio of EC50 for HIV1 3B infected in human MT4 cells in presence of 50% human serum to EC50 for HIV1 3B infected in human MT4 cells in absence of human serum. Type of series: functional.
Series [14] concerns Human immunodeficiency virus. Description: Inhibition of recombinant HIV protease at 50 nM after 15 mins by fluorescence assay. In a few lines:
as §1

Broadly, the inhibition is the relative decrease from the control value, in per cent. As a reminder, the EC50 is the concentration needed to bring the measured effect to its halfway point. For the compound `Cc1c(O)cccc1C(=O)N[C@@H](Cc1ccccc1)[C@H](O)C(=O)N1CSC(C)(C)[C@H]1C(=O)NCc1c(Cl)cccc1Cl`, the inhibition is 98% in [1] and 66% in series [3]. Also, the EC50 in series [2] was found to be 39 nM.
In the case of `Cc1c(O)cccc1C(=O)N[C@@H](Cc1ccccc1)[C@H](O)C(=O)N1CSC(C)(C)[C@H]1C(=O)NCc1c(F)cccc1Cl`, the inhibition turned out to be 97% in [1] and 50% in series [3]. Besides, the EC50 in series [2] stood at 32 nM; in series [4] it was 25 nM; in series [5], 157 nM. In series [6], the “Ratio EC50” value was 6.3.
On to `Cc1c(O)cccc1C(=O)N[C@@H](Cc1ccccc1)[C@H](O)C(=O)N1CSC(C)(C)[C@H]1C(=O)NCc1c(F)cccc1F`, for which the figures for the inhibition in series [1] and in series [3] were 91% and 24%, respectively. Besides, in series [2], the 50% effective concentration (EC50) was 51 nM.
Usually solubility stands for the concentration that dissolves in the medium under given conditions. For the compound `C=C(C)CNC(=O)[C@H]1N(C(=O)[C@@H](O)[C@H](Cc2ccccc2)NC(=O)COc2c(C)cc(N)cc2C)CSC1(C)C`, the inhibition in series [1] was 98%; in series [3], 43%. In addition, the values for the EC50 in series [7] and in [8] were 10 nM and 82 nM, respectively. Besides, in series [9], the “Ratio EC50” value stood at 8.2. In [10], this compound had a solubility at 0.5 h of 8480 µg/mL (≈ 14.9 mM).
Broadly, the Ki is the dissociation constant of the complex between target and ligand, obtained from inhibition or displacement. As to `Cc1ccccc1CNC(=O)[C@H]1N(C(=O)[C@@H](O)[C@H](Cc2ccccc2)NC(=O)c2cccc(O)c2C)CSC1(C)C`, on Protease, the inhibition constant Ki came to 0.031 nM. For the same compound, the inhibition in series [1] worked out at 99%; in [3], 72%. The half-maximal effective concentration (EC50) worked out at 33 nM in series [2], 60 nM in series [4] and 100 nM in series [5]. The “Ratio EC50” value in series [6] is on record as 1.7.
Consider `Cc1c(F)cccc1CNC(=O)[C@H]1N(C(=O)[C@@H](O)[C@H](Cc2ccccc2)NC(=O)c2cccc(O)c2C)CSC1(C)C`, for which the inhibition was 97% in series [1] and 53% in series [3]. Also, the EC50 in [2] is 56 nM.
`Cc1cccc(C)c1CNC(=O)[C@H]1N(C(=O)[C@@H](O)[C@H](Cc2ccccc2)NC(=O)c2cccc(O)c2C)CSC1(C)C`: the inhibition constant Ki at Protease was found to be 0.0024 nM. Further, the values for the inhibition in series [1] and in series [3] were 99% and 82%, respectively.
On to `Cc1c(O)cccc1C(=O)N[C@@H](Cc1ccccc1)[C@H](O)C(=O)N1CSC(C)(C)[C@H]1C(=O)N[C@@H](C)c1ccccc1`, for which the inhibition in series [1] worked out at 95%; in series [3], 31%. The EC50 in series [2] was found to be 79 nM.
In the case of `Cc1cc(N)cc(C)c1OCC(=O)N[C@@H](Cc1ccccc1)[C@H](O)C(=O)N1CSC(C)(C)[C@H]1C(=O)N[C@H]1CCc2ccccc21`, in [1], the inhibition is 97%. In addition, the EC50 was 48 nM in [4], 32 nM in series [11], 241 nM in series [12] and 416 nM in [5]. The “Ratio EC50” value in [13] is on record as 7.5; in series [6], 8.7. In series [10], this compound displayed a solubility at 0.5 h of 1710 µg/mL (≈ 2.71 mM).
Consider `C=C(C)CNC(=O)[C@H]1N(C(=O)[C@@H](O)[C@H](Cc2ccccc2)NC(=O)c2cccc(O)c2C)CSC1(C)C`, for which the inhibitory constant (Ki) on Protease was 0.19 nM. Besides, in series [1], the inhibition was determined as 98%. Moreover, in [4], the EC50 was 17 nM.
Take `Cc1cccc(Cl)c1CNC(=O)[C@H]1N(C(=O)[C@@H](O)[C@H](Cc2ccccc2)NC(=O)c2cccc(O)c2C)CSC1(C)C`: the inhibition in [1] was 99%; in series [3], 77%. Besides, in series [2], the EC50 turned out to be 32 nM.
Take `Cc1c(O)cccc1C(=O)N[C@@H](Cc1ccccc1)[C@H](O)C(=O)N1CSC(C)(C)[C@H]1C(=O)NC(C)(C)c1ccccc1`: the half-maximal effective concentration (EC50) in series [2] was 123 nM. In addition, the inhibition in series [14] amounted to 82%.
In the case of `Cc1c(O)cccc1CNC(=O)[C@H]1N(C(=O)[C@@H](O)[C@H](Cc2ccccc2)NC(=O)c2cccc(O)c2C)CSC1(C)C`, the inhibition in [1] worked out at 95%; in series [3], 41%. The 50% effective concentration (EC50) in [2] came out at 120 nM; in [4] it was 162 nM; in series [5], 155 nM. In series [6], the “Ratio EC50” value is listed as 1.
